In ChEMBL document CHEMBL3526056, “Characterization of in vitro glucuronidation clearance of a range of drugs in human kidney microsomes: comparison with liver and intestinal glucuronidation and impact of albumin” (Drug Metab Dispos, 2012):

How the values were obtained:
[1] = Ratio of drug level blood to plasma in human; assay type: ADME; details: blood and plasma
[2] = test system: Liver microsome; assay: Ratio of unbound intrinsic glucuronidation clearance in human liver microsomes in presence of 2% bovine serum albumin to unbound intrinsic glucuronidation clearance in human liver microsomes in absence of bovine serum albumin; assay type: ADME
Summary of the method: (§1)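 Ratios of mean scaled unbound CLint,UGT (per g tissue) between tissues, or between with and without BSA. Microsomal depletion assays at 1 μM, or 5 μM for propofol, in pH 7.1 phosphate at 37°C, read by LC-MS/MS. Kidney and liver n = 3, intestine n = 1, each in duplicate.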

[3] = Glucuronidation clearance in human liver microsomes; assay type: ADME
[4] = Fraction unbound in human kidney microsomes at 5 uM after 30 to 60 mins by LC-MS/MS analysis in presence of 2% bovine serum albumin
[5] = Fraction unbound in human liver microsomes at 5 uM after 30 to 60 mins by LC-MS/MS analysis
[6] = Fraction unbound in human plasma
[7] = Ratio of unbound intrinsic glucuronidation clearance in human intestinal microsomes in presence of 2% bovine serum albumin to unbound intrinsic glucuronidation clearance in human intestinal microsomes in absence of bovine serum albumin; assay type: ADME, Intestine, Microsome; summary of the method: as §1
[8] = Ratio of unbound intrinsic glucuronidation clearance in human kidney microsomes in presence of 2% bovine serum albumin to unbound intrinsic glucuronidation clearance in human kidney microsomes in absence of bovine serum albumin; assay type: ADME, microsome; summary of the method: as §1
[9] = test system: Liver microsome; assay: Fraction metabolized glucuronidation in human liver microsomes in presence of UDP-glucuronosyltransferase; assay type: ADME
[10] = test system: Liver microsome; assay: Fraction metabolized glucuronidation in human liver microsomes in presence of UDP-glucuronosyltransferase and bovine serum albumin; assay type: ADME
[11] = Glucuronidation clearance in human liver microsomes in presence of bovine serum albumin; assay type: ADME
[12] = Clearance in iv dosed human; assay type: ADME, organism-based; details: in vivo
[13] = Fraction unbound in human intestinal microsomes at 5 uM after 30 to 60 mins by LC-MS/MS analysis
[14] = Fraction unbound in human kidney microsomes at 5 uM after 30 to 60 mins by LC-MS/MS analysis

SMILES: CC(C)c1cccc(C(C)C)c1O [PROPOFOL]
- blood plasma ratio [1]: 0.88
- Ratio [2]: 1.6
- CLhep predicted [3]: 3.88 mL/min/kg
- fraction unbound at 5 µM [4]: 0.25
- fraction unbound at 5 µM [5]: 0.69
- fraction unbound [6]: 0.015
- Ratio [7]: 1.6
- Ratio [8]: 1.6
- Drug metabolism [9]: 0.14
- Drug metabolism [10]: 0.53
- CLhep predicted [11]: 14.7 mL/min/kg
- clearance [12]: 27.7 mL/min/kg
- fraction unbound at 5 µM [13]: 0.69
- fraction unbound at 5 µM [14]: 0.69
